Activity calls are given as the source filed them.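 How the source made its calls, unless noted: active means fluorescence slope after compound addition differing from the mean of all tested samples at 99.7% confidence, mostly higher but some lower; inactive means the rest.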
Assays:
[1] = inhibitors of TNFa-induced NFkB p65 translocation, primary screen, imaging, HUVEC, MLSMR starter and 10KST1 sets (AID 438;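 active means inhibition above 20% together with a positive visual image hit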;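 further: compound added about 3h40 before a 20 min TNFalpha stimulation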;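 on inhibition: signal is the nuclear over cytoplasmic p65 intensity ratio per well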); conditions: HUVEC TNFa-induced p65 nuclear translocation; cell count: measured here: nuclei count (cytotoxicity indicator), at 2.08 µM; inhibition: at 2 µM, stronger effect = higher value, 0% TNFa-plus-vehicle, 100% no-TNFa wells
[2] = inhibitors of mutant huntingtin aggregation, primary screen, imaging, exon1htt(103Q)mCFP cells, high-content imaging (AID 483;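 active means visual image review flags a hit and inhibition of aggregation exceeds 20%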;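 further: compound exposure lasted 3 days before fixation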;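 on nuclei count: percent of the per-plate median nuclei count of sample wells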); conditions: exon1htt(103Q)mCFP cell line, aggregate imaging, at 2 µM; inhibition of aggregation: stronger effect = higher value; nuclei count: measured here: cell count, toxicity
[3] = inhibitors of E-selectin induction by TNFa, primary screen, imaging, HUVEC, immunofluorescence, MLSMR starter and 10KST1 sets (AID 487;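 active means visually confirmed hit in the image check and inhibition above 20%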;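 on inhibition: signal is fraction of cell area covered by stained E-selectin grains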;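 on nuclei count: 100% = median nuclei count of all wells on the same plate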); conditions: HUVEC TNFalpha-induced E-selectin immunofluorescence imaging, at 2 µM; inhibition: stronger effect = higher value; nuclei count: measured here: cell number, toxicity
[4] = target: Voltage-gated potassium channel subunit beta-2 (Rattus norvegicus) (UniProt P62483); assay: KvBeta enzyme negative modulators, primary screen, biochemical, NADPH fluorescence (AID 622;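 active means fluorescence slope higher than the sample average by over 3 SD, cut at about -0.22 in these data, passing the limit was not always enough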;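 further: slope of raw intensity against log time taken from 70 to 1610 s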); conditions: recombinant KvBeta, 4-cyanobenzaldehyde reduction, at 10 µM, stronger effect = higher value
Sequence of Voltage-gated potassium channel subunit beta-2 (Rattus norvegicus) (P62483 whole entry, looked up): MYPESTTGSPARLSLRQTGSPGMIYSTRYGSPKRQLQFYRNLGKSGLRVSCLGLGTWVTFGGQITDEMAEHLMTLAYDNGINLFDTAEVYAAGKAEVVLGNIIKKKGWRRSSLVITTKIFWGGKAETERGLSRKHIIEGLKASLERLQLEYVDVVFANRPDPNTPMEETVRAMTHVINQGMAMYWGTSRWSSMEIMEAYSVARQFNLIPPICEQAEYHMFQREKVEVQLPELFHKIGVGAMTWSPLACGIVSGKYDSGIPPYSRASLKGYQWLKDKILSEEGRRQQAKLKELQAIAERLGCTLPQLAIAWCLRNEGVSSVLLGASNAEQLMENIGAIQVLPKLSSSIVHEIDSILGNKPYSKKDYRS

[5] = target: Voltage-gated potassium channel subunit beta-2 (Rattus norvegicus) (UniProt P62483); assay: KvBeta positive modulators, primary screen, biochemical, NADPH fluorescence (AID 623;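 active means NADPH fluorescence slope more negative than the mean of all samples by about 3 SD, 99.7% confidence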;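 further: fluorescence intensity change per second fitted from 20 to 320 s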); conditions: Recombinant KvBeta, NADPH fluorescence decrease slope, 10 min; at 10 µM; stronger effect = lower value
[6] = target: Muscarinic acetylcholine receptor M4 (Homo sapiens) (UniProt P08173); assay: compounds altering M4/GIRK thallium flux, either direction, primary screen, M4 allosteric agonist project, cell-based, HEK293 M4/GIRK, BTC-AM (AID 625); conditions: at 10 µM, actives lie on both sides;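 further: thallium influx through GIRK channels coupled to M4 in HEK293 cells with BTC-AM dye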
Sequence of Muscarinic acetylcholine receptor M4 (Homo sapiens) (P08173 whole entry, looked up): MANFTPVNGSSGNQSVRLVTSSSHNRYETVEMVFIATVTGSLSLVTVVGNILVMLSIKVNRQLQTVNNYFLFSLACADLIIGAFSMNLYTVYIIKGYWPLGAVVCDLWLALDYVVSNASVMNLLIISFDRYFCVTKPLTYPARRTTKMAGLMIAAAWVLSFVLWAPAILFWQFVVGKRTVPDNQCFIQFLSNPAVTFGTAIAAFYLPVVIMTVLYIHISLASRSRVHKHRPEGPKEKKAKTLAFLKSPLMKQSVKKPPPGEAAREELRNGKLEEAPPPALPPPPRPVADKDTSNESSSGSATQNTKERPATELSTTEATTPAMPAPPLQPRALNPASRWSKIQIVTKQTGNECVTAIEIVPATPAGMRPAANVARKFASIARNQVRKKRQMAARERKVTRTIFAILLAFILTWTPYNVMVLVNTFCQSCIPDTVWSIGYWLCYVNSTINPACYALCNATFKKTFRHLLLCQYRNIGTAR
In short: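 Material – HEK293 cells with M4 receptor and GIRK channels · Buffer or medium – pH 7.3 thallium assay buffer · Doses – one dose, 10 µM final · Timing – cells overnight at 37 °C, BTC-AM loading 1 h, reads 2 min total · Measured by – kinetic fluorescence with BTC-AM dye · Controls – carbachol and DMSO controls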

[7] = inhibitors of Sendai virus-induced IRF3 signaling, primary screen, TLR/RLR signaling modifier project, cell-based, Sendai virus stimulus, luciferase, 10K MLSCN set (AID 602276;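 active means inhibition at or above 50% at 10 µM; inactive means inhibition below 50%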;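 further: firefly luciferase from ISG56 promoter only with Renilla not read in this screen; 0% = Sendai virus plus DMSO and 100% = medium plus DMSO without virus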); conditions: HEK293 RL24 IRF3 luciferase reporter, at 10 µM, stronger effect = higher value
[8] = inhibitors of poly I:C-induced TLR3 signaling, primary screen, cell-based, poly I:C stimulus, luciferase, 10K MLSCN set (AID 602277;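 active means inhibition of the reporter signal at or above 50%; inactive means inhibition below 50%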); conditions: HEK293-TLR3 RL24 IRF3 luciferase reporter, at 10 µM, stronger effect = higher value

SMILES	cell count [1]	inhibition [1]	inhibition of aggregation [2]	nuclei count [2]	inhibition [3]	nuclei count [3]	fluorescence slope [4]	NADPH fluorescence slope [5]	fluorescence slope [6]	inhibition [7]	inhibition [8]
COc1ccc(-c2noc(CN3C(=O)c4ccccc4C3=O)n2)cc1	551	8.9% (inactive)	4.4% (inactive)	90.5%	-19.9% (inactive)	108%	-0.551 (inactive)	-4.8e-05 (inactive)	0.00296 (inactive)	0.341% (inactive)	-2.38% (inactive)
CC(C)(C)N(Cc1cc2ccccc2[nH]c1=O)C(=O)C1CCCCC1	510	-1.4% (inactive)	-4.5% (inactive)	110%	4% (inactive)	95.6%	-0.455 (inactive)	-7.9e-05 (inactive)	0.00597 (inactive)	-3.62% (inactive)	9.15% (inactive)
O=C(CN1C(=O)c2cccc3cccc1c23)NCC1CCCO1 (stereo not drawn)	356	20.1% (inactive)	13.2% (inactive)	79.5%	-58% (inactive)	102%	-0.433 (inactive)	-4.9e-05 (inactive)	0.00404 (inactive)	-5.13% (inactive)	-11.1% (inactive)
COc1cc(-c2nnc(SCC(=O)c3cc(C)n(CC4CCCO4)c3C)o2)cc(OC)c1OC (stereo not drawn)	317	2.8% (inactive)	23.1% (inactive)	94.5%	-43.2% (inactive)	115%	-0.245 (inactive)	-3.7e-06 (inactive)	0.00647 (inactive)	24.8% (inactive)	27.1% (inactive)
CCOC(=O)CSc1nc2ccccc2n2cnnc12	315	-1.4% (inactive)	13.5% (inactive)	103%	-4% (inactive)	113%	-0.327 (inactive)	-5.9e-05 (inactive)	0.00582 (inactive)	2.3% (inactive)	8.27% (inactive)
O=C(NCc1ccco1)c1cc2c(s1)CSC2	473	-4.3% (inactive)	3.2% (inactive)	105%	-31.1% (inactive)	118%	-0.544 (inactive)	1.9e-05 (inactive)	0.00557 (inactive)	9.74% (inactive)	12.5% (inactive)
CC(C)CCNC(=O)NC(=O)CSc1nnc(-c2ccccc2F)n1N	572	0.4% (inactive)	-5.6% (inactive)	104%	-223% (inactive)	178%	-0.517 (inactive)	9.8e-05 (inactive)	0.00509 (inactive)	-9.04% (inactive)	-3.83% (inactive)
c1ccc2c(-c3nc(C4CCCCC4)no3)cc(-c3ccncc3)nc2c1	570	-12.8% (inactive)	17.4% (inactive)	73.3%	48.8% (inactive)	58.9%	-0.535 (inactive)	-1.6e-05 (inactive)	0.00839 (inactive)	11.5% (inactive)	1.56% (inactive)
C=CCOc1nc(N2CCCC2)nc(N2CCCC2)n1	579	-7.6% (inactive)	4.8% (inactive)	109%	23.8% (inactive)	84.1%	-0.551 (inactive)	-8.3e-05 (inactive)	0.00552 (inactive)	10.7% (inactive)	14.3% (inactive)
Cc1ccc(C2N(c3ccc(Cl)c(Cl)c3)C(=O)C3CCCN32)o1 (stereo not drawn)	495	-1.5% (inactive)	7.9% (inactive)	98.2%	-11.2% (inactive)	97%	-0.561 (inactive)	-2e-05 (inactive)	0.0047 (inactive)	16.9% (inactive)	18.1% (inactive)
CCCc1nc2ccccc2c(=O)n1NC(=O)c1c(O)c2cccc3c2n(c1=O)CCC3	554	-15.1% (inactive)	-12.2% (inactive)	92%	-150% (inactive)	120%	-0.391 (inactive)	-0.000105 (inactive)	0.00863 (inactive)	7.44% (inactive)	6.93% (inactive)
CCOc1ccc(OCc2cccc(C(=O)O)c2)cc1	600	3.8% (inactive)	-11.5% (inactive)	112%	-68% (inactive)	116%	-0.551 (inactive)	-2.8e-05 (inactive)	0.00598 (inactive)	-46.2% (inactive)	-87.1% (inactive)
Cc1ccc(Cn2nnc3c(=O)[nH]c(C4CCN(C(=O)c5cccs5)CC4)nc32)cc1	430	5.1% (inactive)	-16.4% (inactive)	106%	-71.2% (inactive)	109%	-0.546 (inactive)	1.3e-05 (inactive)	0.00572 (inactive)	5.84% (inactive)	10.8% (inactive)
Cc1cc(C)nc(SCc2nnc(SCc3ccccc3Cl)o2)n1	428	-8.3% (inactive)	16.9% (inactive)	110%	-33.4% (inactive)	98.3%	-0.468 (inactive)	-0.000278 (inactive)	0.00428 (inactive)	6.47% (inactive)	0.418% (inactive)
COc1cc(C2C(C#N)=C(N)OC3=C2C(=O)CCC3)ccc1OC(=O)N1CCOCC1 (stereo not drawn)	503	-34.2% (inactive)	-16.1% (inactive)	93.7%	-20.8% (inactive)	101%	-0.37 (inactive)	-7.7e-05 (inactive)	0.00858 (inactive)	8.74% (inactive)	6.55% (inactive)
CCc1ccc(NS(=O)(=O)c2ccc3[nH]cc(C(=O)N4CCCCC4)c(=O)c3c2)cc1	672	13.7% (inactive)	14.2% (inactive)	86%	2.5% (inactive)	81.2%	-0.562 (inactive)	-5.7e-05 (inactive)	0.00784 (inactive)	20.2% (inactive)	24.4% (inactive)
CCC(=O)NC1(C(F)(F)F)C(=O)NC(C)=C1C#N (stereo not drawn)	382	3.6% (inactive)	11.2% (inactive)	98.2%	-18.8% (inactive)	105%	-0.445 (inactive)	4.4e-05 (inactive)	0.00561 (inactive)	14.9% (inactive)	25.3% (inactive)
COCCN1CN(S(=O)(=O)c2ccccc2)c2nc3ccccc3nc21	307	8.3% (inactive)	-0.3% (inactive)	94.4%	-47.3% (inactive)	160%	-0.54 (inactive)	-0.000125 (inactive)	0.00322 (inactive)	13.6% (inactive)	17.4% (inactive)
CC1(C)Cc2noc(N)c2C(C)(C)N1OC(=O)c1ccco1	295	-6.6% (inactive)	21.5% (inactive)	87.2%	-89.1% (inactive)	88.4%	-0.474 (inactive)	2.9e-05 (inactive)	0.00628 (inactive)	16.2% (inactive)	23.5% (inactive)
CSc1nnc(-c2cnccn2)n1C	679	-15.7% (inactive)	-6.5% (inactive)	121%	-73.6% (inactive)	109%	-0.603 (inactive)	-3.8e-06 (inactive)	0.00641 (inactive)	22.1% (inactive)	25.7% (inactive)
CNC(=O)c1c(O)c2cccc3c2n(c1=O)CC3	446	-8.8% (inactive)	-3.8% (inactive)	57%	-60.1% (inactive)	99%	-0.545 (inactive)	-5.3e-05 (inactive)	0.00595 (inactive)	1.98% (inactive)	-8.91% (inactive)
CCNc1oc(COc2cccc(C)c2)nc1C#N	791	-2.1% (inactive)	15.8% (inactive)	114%	-14.2% (inactive)	111%	-0.57 (inactive)	-5e-05 (inactive)	0.00641 (inactive)	-43.9% (inactive)	-83.4% (inactive)
COc1cccc(OC)c1C(=O)Nc1cccc(C(C)=O)c1	734	-11.6% (inactive)	19.3% (inactive)	95.5%	15.5% (inactive)	104%	-0.53 (inactive)	-1.1e-05 (inactive)	0.00451 (inactive)	12.1% (inactive)	27.4% (inactive)
CCS(=O)(=O)N1CCC(C(=O)NC2CCCCC2)CC1	572	4.5% (inactive)	7.8% (inactive)	110%	15.2% (inactive)	118%	-0.483 (inactive)	-0.000241 (inactive)	0.00287 (inactive)	10% (inactive)	16% (inactive)
CCC(c1nnc(SCC(=O)NCC2CCCO2)n1Cc1ccccc1)N(C)C (stereo not drawn)	414	-5.7% (inactive)	0.8% (inactive)	52.5%	-136% (inactive)	110%	-0.508 (inactive)	-2.1e-05 (inactive)	0.00548 (inactive)	21% (inactive)	25.8% (inactive)
Cc1ccc(S(=O)(=O)N2CCN(C(=O)CN3C(=O)NC4(CCOc5ccccc54)C3=O)CC2)cc1 (stereo not drawn)	697	-3.3% (inactive)	8.6% (inactive)	106%	-38.5% (inactive)	112%	-0.44 (inactive)	-0.000543 (inactive)	0.00414 (inactive)	-12.9% (inactive)	-7.58% (inactive)
O=C(Nc1ccccc1N1CCN(C(=O)c2ccc(Cl)cc2)CC1)c1cc2ccccc2o1	424	0% (inactive)	-5.5% (inactive)	101%	-108% (inactive)	104%	-0.549 (inactive)	-6.3e-06 (inactive)	0.00626 (inactive)	1.02% (inactive)	17% (inactive)
Cc1cc(C2C(C#N)=C(N)SC(N)=C2C#N)c(C)s1	755	-5% (inactive)	-30.7% (inactive)	102%	-27.1% (inactive)	130%	-0.573 (inactive)	-8.5e-05 (inactive)	0.00245 (inactive)	8.05% (inactive)	20.2% (inactive)
